Experimental data as given in ChEMBL document CHEMBL4513216, “Probing the Open Global Health Chemical Diversity Library for Multistage-Active Starting Points for Next-Generation Antimalarials” (ACS Infect Dis, 2020).

Test: Toxicity liver stage against HepG2, at 10uM
Format: cell-based
Parameters: test concentration 10 uM, cell line HepG2-A16-CD81EGFP
Conditions: human, HepG2-A16-CD81EGFP cells; read-out: INHIBITION
Method in brief: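 Uninfected HepG2-A16-CD81EGFP cells, 3 × 10^3 per well, 1536-well, plated on prespotted compound at 10 μM final, parasite-free screening media added to match infected plates; puromycin 10 μM positive, DMSO 0.5% negative; run in parallel with 48 h PbLuc assay at 37 °C, 5% CO2; viability by CellTiter-Glo luminescence, normalized to controls.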

Structure (SMILES)	cytotoxicity at 10 µM [%]
COC(CNC(=O)c1cc(C)on1)c1ccccc1C (stereo unspecified)	-17.8
CC(C)Cc1noc(CN2CCN(C(=O)c3ccco3)CC2)n1	-5.39
CC(C)(C)CCS(=O)(=O)NCCc1csc(N2CCCC2)n1	8.37
CN(C(=O)c1ccccc1NCC(=O)O)C(C1CC1)C1CC1	1.73
Cc1csc(N2CCN(C(=O)C(C)n3cncn3)CC2)n1 (stereo unspecified)	0.652
CC(C)c1nc2c(n1C)CCN(Cc1cccc(OCC(N)=O)c1)C2	-7.24
CC(=O)NC1CCCN(C(=O)Nc2nnc(C(C)C)s2)C1 (stereo unspecified)	12.6
OC[C@H]1CN(Cc2c(Cl)cncc2Cl)C[C@H]1CN1CCOCC1	-107
CCc1nc(CN2CCCN(c3nccs3)CC2)no1	-6.44
Cc1cc(C)c2nc(CN3CCOCC(O)C3)cc(O)c2c1 (stereo unspecified)	-3.89
CC(C)CN1CCC(C(=O)NCCNC(=O)c2ccccc2)CC1	1.22
Cc1ccc(CN2CCC[C@]3(C(=O)O)CN(c4ncccn4)C[C@@H]3C2)o1	-11.3
CN(CC(=O)NS(=O)(=O)c1ccc(F)cc1)Cc1ccccc1	14.3
CC(C)(C)NC(=O)CN1CCN(C(=O)Nc2ccc(F)cc2F)CC1	-23.2
Cc1cc2ncn(C[C@]3(O)CCCN4CCCC[C@@H]43)c2cc1C	-2.42
CCCNC(=O)NCc1cccnc1OC	4.6
CN(C)CCNCC1CCOC(C)(C)C1 (stereo unspecified)	-9.35
CN(CCOc1cccc(S(C)(=O)=O)c1)c1ccccc1	2.3
NC(=O)c1ccnc(N2CCCC(CO)(Cc3ccc(F)cc3)C2)c1 (stereo unspecified)	14.1
CCCc1noc(CNC2CCCN(Cc3noc(C4CC4)n3)C2)n1 (stereo unspecified)	-13.5
Cc1ccc(N(CCC#N)C(=O)CN2CCCC2c2ccsc2)cc1C (stereo unspecified)	-11.2
Cc1cc(CN2CCOC(CN(C)C)C2)no1 (stereo unspecified)	-0.759
Cc1nc(N2CCOCC2)nc2c1CN(CC(=O)N(C)C)CC2	-101

Structure (SMILES)	cytotoxicity at 10 µM [%]
Cc1cc(C)nc(N2CCCC2c2[nH]ncc2C(=O)N(C)C)n1 (stereo unspecified)	-1.51
O=C(C1CCN(c2snc3ccccc23)CC1)N1CCCCCC1	11.7
Cc1[nH]ncc1C(C)NCc1cccnc1 (stereo unspecified)	-0.98
O=C(CN1CCCC1)N1CCCC1c1nc(O)cc(-c2ccccn2)n1 (stereo unspecified)	-10.7
CCc1nnsc1C(=O)N(C)Cc1nnc2n1CCC2	-0.862
Cc1nnc(CN(C)CC(=O)N2CCCC(C(F)(F)F)C2)n1C (stereo unspecified)	4.49
Cn1cc(-c2nc(C(=O)N3CCCC3c3cnn(C)c3)cs2)cn1 (stereo unspecified)	1.85
CCCc1nnc(NC2CCN(C3CCOCC3)CC2)o1	-4.92
CC(C)Cc1ncc2c(n1)CN(C(=O)c1ccc(Cn3ccnc3)o1)C2	3.09
CN(C)[C@@H]1CN(C(=O)Cc2ccsc2)[C@@H]2CCCO[C@H]12	3.08
CC(Cn1cncn1)NC(=O)c1cn(Cc2ccccc2F)nn1 (stereo unspecified)	-1.62
Cc1ccc(Cl)cc1N1CCC(CNC(=O)CCn2ccnn2)C1 (stereo unspecified)	-5.72
Cc1noc(C)c1CN1C[C@@H]2C[C@@H](C)O[C@@H]2C1	4.06
CC(C)CCn1[nH]c(CNc2ccc(F)cc2)nc1=O	11.3
CCn1c(CN2CCN(C(=O)C3CCC3)CC2)nc2c(F)cccc21	-3.78
OC(CN(Cc1ccccc1)Cc1ccncc1)c1ccco1 (stereo unspecified)	24.7
c1cncc(N2CC[C@@H]3CN(CC4CC4)C[C@@H]3C2)c1	-4.74
COc1ccccc1-n1c(O)cc(C)c(C#N)c1=O	2.74
O=C(NCCC1CCN(CC(F)(F)F)CC1)C1CCOC1 (stereo unspecified)	5.69
COC(=O)c1cccc(-c2c[nH]c(C)n2)c1	-0.734
CCc1nc(C2CCCN(C(=O)c3c(C)noc3C)C2)no1 (stereo unspecified)	-12.8
Cc1cc(C)c(S(=O)(=O)Nc2ccccc2CC(F)(F)F)cc1C(=O)O	-1.47
Cc1ccc(N2CCCc3sc(C(=O)NCc4ccc(C)o4)nc32)nn1	4.93
